Calls of active or inactive are those of the source. No cut-off for these calls is given here.
How the values were obtained:
Xenopus laevis [1] = test: Anesthetic effect on prelimb-bud stage of Xenopus laevis tadpole assessed as loss of swimming reflex at 10 uM; type: functional, organism-based
In short: (§1)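 Swimming-reflex scoring in tadpoles at single bath concentrations of 3 μM and 10 μM. Results are reported as whether the tadpoles kept or lost the reflex at each concentration.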

Oocyte [2] = test: Modulation of rat GABA-A alpha1beta2gamma2L receptor expressed in Xenopus oocytes assessed as increase of GABA-induced chloride current at 0.1 uM by two electrode voltage-clamp method relative to control; type: cell-based
In short: (§2)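 Two-electrode recording of GABA currents in Xenopus oocytes expressing rat α1β2γ2L GABA-A receptors. The control current was evoked with 2 μM GABA, then compound was co-applied at 0.1, 1 or 10 μM. Each value is the current with compound divided by the current without it, from at least four oocytes (SEM, N ≥ 4).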

[3] = Displacement of [35S]TBPS from GABA-A receptor picrotoxin binding site in rat brain cortical membranes after 2 hrs by scintillation counting; type: cell membranes, Membrane
Oocyte [4] = test: Modulation of rat GABA-A alpha1beta2gamma2L receptor expressed in Xenopus oocytes assessed as increase of GABA-induced chloride current at 10 uM by two electrode voltage-clamp method relative to control; type: cell-based; in short: as §2
Oocyte [5] = test: Modulation of rat GABA-A alpha1beta2gamma2L receptor expressed in Xenopus oocytes assessed as increase of chloride current at 10 uM by two electrode voltage-clamp method relative to GABA; type: cell-based
In short: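 Direct gating test on oocytes expressing rat α1β2γ2L GABA-A receptors. Compound was applied alone at 10 μM with no GABA. The current is expressed as compound-only current divided by the current to 2 μM GABA, from at least four oocytes (SEM).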

Oocyte [6] = test: Modulation of rat GABA-A alpha1beta2gamma2L receptor expressed in Xenopus oocytes assessed as increase of GABA-induced chloride current at 1 uM by two electrode voltage-clamp method relative to control; type: cell-based; in short: as §2
Xenopus laevis [7] = test: Anesthetic effect on prelimb-bud stage of Xenopus laevis tadpole assessed as loss of righting reflex; type: functional, organism-based
In short: (§3)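 Behavioural reflex end points in tadpoles, with 10 animals at each of five or more concentrations. The highest concentration tested was 10 μM, and "none" means no reflex was lost at that level. EC50 was taken for each reflex, with error given as standard error of the mean.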

Xenopus laevis [8] = test: Anesthetic effect on prelimb-bud stage of Xenopus laevis tadpole assessed as loss of swimming reflex; type: functional, organism-based; in short: as §3
Oocyte [9] = test: Modulation of rat GABA-A alpha1beta2gamma2L receptor expressed in Xenopus oocytes assessed as increase of GABA-induced chloride current by two electrode voltage-clamp method relative to control; type: cell-based; in short: as §2
Xenopus laevis [10] = test: Anesthetic effect on prelimb-bud stage of Xenopus laevis tadpole assessed as loss of swimming reflex at 3 uM; type: functional, organism-based; in short: as §1

Compound	Activity (Xenopus laevis [1])	fold change (FC) (Oocyte [2])	IC50 [3]	fold change (FC) (Oocyte [4])	fold change (FC) (Oocyte [5])	fold change (FC) (Oocyte [6])	EC50 (Xenopus laevis [7])	EC50 (Xenopus laevis [8])	Activity (Oocyte [9])	Activity (Xenopus laevis [10])
CC(=O)C1=CC[C@H]2[C@@H]3CC[C@H]4C[C@H](O)CC[C@]4(C)[C@H]3C(=O)C[C@]12C	inactive	0.94	2220 nM	1.87	0.08	0.97	> 10000 nM			
CC(=O)[C@H]1CC[C@H]2[C@@H]3CC[C@H]4C[C@H](O)CC[C@]4(C)[C@H]3C(=O)C[C@]12C [ALFAXALONE]	Active	2.91		19.6	0.11	4.7	1120 nM	5480 nM	Dose-dependent effect	inactive
C[C@]12CC[C@@H](O)C[C@@H]1CC[C@@H]1[C@@H]2C(=O)C[C@]2(C)C(C#N)=CC[C@@H]12	Active	1.49	361 nM	23.8	0.21	4.07	1040 nM	5480 nM		inactive
C[C@]12CC[C@@H](O)C[C@@H]1CC[C@H]1[C@@H]3CC[C@H](C#N)[C@@]3(C)CC(=O)[C@@H]12	Active	1.12	190 nM	21.1	0.14	4.59	720 nM	5480 nM		inactive

From ChEMBL document CHEMBL1799976, “Neurosteroid analogues. 15. A comparative study of the anesthetic and GABAergic actions of alphaxalone, Δ16-alphaxalone and their corresponding 17-carbonitrile analogues” (Bioorg Med Chem Lett, 2010)
